# Only some compounds are listed: those with a hit (about 4.8% of all), similar ones and a draw of the others.
# Efflux pump inh – blocks antifungal efflux pumps in multiplex yeast assay | inhibition, % at 10 µM | S. cerevisiae Candida pump triplex, Nile Red efflux | 330,000 compounds, 0.44% hits | AID 485275;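 active = plate passing quality check with inhibition over a set limit, or well fluorescence over plate mean plus 4 SD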;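 also: Nile Red retained in pooled yeast measured as flow cytometry median fluorescence; 0% = buffer negative control and 100% = Enniatin B positive control; higher means more Nile Red kept so more efflux inhibition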
# CSC inhib – cancer stem cell inhibition; 300,000 compounds, 1.1% hits; inhibition, % at 7.5 µM; cancer stem cell-like cells viability, luminescence; in the data active = inhibition above about 75%; tested in HMLE shEcad cells
# T cruzi inh – blocks replication of Trypanosoma cruzi; T. cruzi beta-gal in NIH3T3, luminescence, 90 h; inhibition, % (test concentration not listed); 300,000 compounds, 1.4% hits;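 active = mean inhibition across valid replicates above about 55%, limit read from the data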;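 also: signal also drops with host cell toxicity which is not excluded here; 0% = plate median of DMSO wells and 100% = zero luminescence signal; higher percent means less beta-gal luminescence so fewer parasites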
#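 Material: NIH/3T3 host cells with β-galactosidase reporter T. cruzi; Input: 5,000 host fibroblasts per well; Medium: DMEM, 2% fetal bovine serum; Compound: 50 nL DMSO compound solution per well; Schedule: 3 h host attachment, then at least 90 h co-culture; Detection: luminescent β-galactosidase signal after 60 min lysis.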
# Mot1-301 SUMO – inhibitors of SUMOylation pathway: yeast Mot1-301 growth rescue | S. cerevisiae Mot1-301 growth rescue, ATP luminescence, 38.5C; percent above DMSO median, 100 means doubled | growth rescue, % at 18.8 µM | 320,000 compounds, 1% hits;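 active = every valid replicate shows activation above 250% relative to neutral control wells; inactive = the rest, any valid replicate at or below 250%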;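 also: OY570 slx delta 5 strain wells were the positive control but not used for scaling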
# WT yeast gro inh – growth inhibition of WT yeast, mitochondrial fusion screen. mitochondrial fusion phenotypic screen, WT strain. inhibition, % at 10 µM. 190,000 compounds, 2.1% hits. AID 1362; in the data active = inhibition above about 58%; tested in S. cerevisiae
# Beta apoptosis – blocks beta cell apoptosis; AID 435005; INS-1E cytokine-induced death, ATP luminescence, 48 h; percent of positive-control rescue, neutral wells zero; protection from apoptosis, % (no concentration beside the values); 300,000 compounds, 0.8% hits;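 active = Every replicate reaches about 75%, or at least half do and their mean reaches it too, limit read from the data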;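 also: 0% = cytokine-treated negative control wells and 100% = positive control rescue; higher means more ATP so stronger rescue from cytokine killing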
# Active calls of the source: *; nt = no result given.
SMILES,Efflux pump inh,CSC inhib,T cruzi inh,Mot1-301 SUMO,WT yeast gro inh,Beta apoptosis
O=C(Nc1ccc(Cl)cc1F)c1ccc2c(c1)C(=O)N(Cc1ccncc1)C2=O,-0.1,-6.2,nt,24.1,nt,0.2
C[C@H](O)[C@@]1(O)CC[C@H]2[C@@H]3CC[C@@H]4C[C@H](O)CC[C@]4(C)[C@H]3CC[C@@]21C,0.1,-10.0,-16.2,9.5,nt,-0.2
CCOC(=O)N1CCN(C(=O)c2ccc3nc(N4CCCCC4)sc3c2)CC1,0.0,0.1,3.0,-1.4,-2.4,3.8
O=C(NCC1CCCO1)C1CCC(=O)N1Cc1ccccc1Cl (stereo unspecified),0.0,10.8,-3.3,-23.6,91.3*,-2.8
OC(COc1ccc2cc(Br)ccc2c1)Cn1ccnc1 (stereo unspecified),-0.2,10.3,57.8*,133.3,nt,9.2
Cc1ccc(Cn2nc(C)c(NC(=O)CSc3nc4c(c(C(F)(F)F)n3)CCc3ccccc3-4)c2C)cc1,0.5,55.9,20.8,-0.4,-15.5,45.8
COc1ccc(C2=NNC(=Nc3cc(S(=O)(=O)N(C)C)ccc3C)SC2)c(OC)c1,0.2,1.2,71.8*,nt,nt,103.3*
COCC(=O)N1CCCC(CNS(=O)(=O)c2ccc(OC)cc2)C1 (stereo unspecified),0.0,-5.4,-5.5,669.8*,5.6,1.0
O=C(Cc1cccs1)N/N=C\c1ccc([N+](=O)[O-])s1,-0.1,-1.3,83.5*,-23.4,9.8,93.9*
Nc1ncnc2c1ncn2[C@@H]1O[C@H](CO)C[C@@H]1O,0.3,3.6,60.8*,0.0,2.5,nt
CC(O)Cn1c(N2CCCC2)nc2c1c(=O)[nH]c(=O)n2C (stereo unspecified),0.0,-14.3,-0.1,-5.0,nt,-5.4
C/C(=N\NC(=O)CSCc1ccc([N+](=O)[O-])cc1)c1cccc(Br)c1,-0.1,-4.4,5.3,5.1,2.4,4.2
CC(=O)NC(c1cc(Cl)c2cccnc2c1O)C(C)C (stereo unspecified),-0.1,42.1,nt,-15.4,nt,102.6*
COc1ccc(C2CC(c3ccccc3)=NN2C(=O)COC(=O)c2cccc(S(=O)(=O)N(C)C)c2)cc1 (stereo unspecified),0.1,5.6,20.1,-17.2,-5.2,6.5
CCC(C)Nc1nc(-c2ccccn2)nc2ccccc12 (stereo unspecified),0.9,28.6,64.4*,-1.5,nt,90.3*
CCOC(=O)c1sc2c(c1C)c(=O)n(Cc1ccccc1)c(=O)n2CCN(C)C,-0.2,-6.5,58.6*,217.8,nt,-0.8
C/C(=N/NC(=O)c1ccncc1)c1ccccc1,0.0,-7.9,-4.1,76.9,nt,nt
O=C(O)CCCC(=O)Nc1ccc(C(=O)NCc2cccnc2)cc1,-0.1,-0.8,-0.9,2.8,6.2,101.1*
CCc1ccc(-c2nc(CN3CCC(C(=O)NCCN(CC)c4ccccc4)CC3)c(C)o2)cc1,0.0,15.8,29.7,-20.2,71.1*,18.0
N=c1c2c(n(Cc3ccc(F)cc3)c3c1CCC3)CCC2,0.1,nt,51.1,-3.3,65.6*,nt
COC(=O)c1cc(=O)n(Cc2ccc(F)cc2)c(=Nc2ccccc2)s1,0.0,86.5*,32.1,nt,nt,3.5
COc1cc(OC)c(OC)cc1CCC(C)NC(=O)Cc1ccccc1 (stereo unspecified),-0.2,-1.0,1.2,-8.8,nt,-6.2
COC(=O)c1ccc(NC(=O)c2cccnc2)cc1,-0.1,-16.4,3.8,3.8,nt,109.6*
O=C1c2cccc3c([N+](=O)[O-])ccc(c23)C(=O)N1c1nccs1,1.2*,79.4*,0.4,241.8,32.0,8.7
CCN(CC)S(=O)(=O)c1cccc(N=Nc2c(O)c3ccccc3oc2=O)c1,0.1,18.9,-23.9,-12.5,nt,1.2
SMILES,Efflux pump inh,CSC inhib,T cruzi inh,Mot1-301 SUMO,WT yeast gro inh,Beta apoptosis
O=C(N/N=C/c1cccnc1)c1cccc(Cl)c1,0.2,-7.6,-10.5,172.1,nt,5.6
O=C(Nc1ccccc1N1CCN(C(=O)c2ccc(Cl)cc2)CC1)c1cccc([N+](=O)[O-])c1,-3.7,10.1,54.8*,176.0,nt,16.7
CC(C)Sc1ncc(S(=O)(=O)c2ccccc2)c(=O)[nH]1,0.7,-6.1,-6.5,-14.8,-11.2,-11.0
CCc1nnc(NC(=O)c2nc(Cl)ccc2Cl)s1,0.3,-23.4,-0.8,-17.4,nt,-3.7
CNc1oc(-c2ccccc2)nc1S(=O)(=O)c1ccc(C)cc1,-0.2,8.6,-25.0,12.2,nt,-1.9
COc1cc2c(cc1OC)CN(S(=O)(=O)c1ccccc1F)CC2,0.1,-10.4,4.4,-7.3,nt,4.8
O=C(Cc1ccc([N+](=O)[O-])cc1)Nc1cccnc1,-0.1,-4.1,-5.0,-10.2,nt,80.9*
COc1cc(CN2CCCCC2)ccc1OCc1ccccc1,0.1,57.6,82.1*,5.9,nt,-6.0
Cc1ccc(C)n1-c1ccc(C(=O)NN=C2CCCC2)cc1,0.0,-9.3,3.7,-6.0,-13.6,-11.4
Cc1cc(Br)cc(/C=N/NC(=O)c2ccc3c(c2)OCO3)c1O,0.1,84.2*,23.6,188.9,nt,88.4*
COc1ccccc1N(CC(=O)Nc1cc(C)on1)S(=O)(=O)c1cccc(C(F)(F)F)c1,0.0,nt,nt,14.7,nt,3.7
CCCOC(=O)c1ccc(Oc2coc3c(CN(CC)CC)c(O)ccc3c2=O)cc1,0.0,6.9,8.2,9.3,-9.7,-1.2
Clc1ccc(NCc2cccnc2)c(Cl)c1,-0.6,-9.4,-1.1,38.6,nt,-8.9
Cc1cccc2c3c([nH]c12)CCNC3,0.1,-6.6,-1.9,-28.0,nt,-2.7
CN(C(=O)COC(=O)/C=C/c1cccc([N+](=O)[O-])c1)C1CCS(=O)(=O)C1 (stereo unspecified),-0.1,91.5*,-0.9,5.8,nt,-4.0
Cc1cc(-c2ccccc2)nc(N/N=C/c2ccccc2F)n1,-0.1,22.2,-4.5,6.1,nt,8.1
c1ccc(-c2noc(-c3ccccc3-c3ccccc3)n2)cc1,0.1,9.3,7.1,5.9,71.6*,1.4
c1ccc(CNc2nc(-c3cccs3)nc3ccccc23)cc1,nt,nt,34.9,nt,70.9*,nt
O=C(Nc1nc(-c2cccs2)cs1)c1cccc(S(=O)(=O)N2CCCCC2)c1,0.0,24.4,61.6*,-6.5,39.1,-4.0
COc1c(CC=C(C)C)c(O)cc2oc(=O)c3c4ccc(O)cc4oc3c12,-0.1,-2.4,5.5,25.5,nt,-6.2
O=C(c1ccc(CNS(=O)(=O)c2cccc(Cl)c2)cc1)N1CCCCC1,0.0,28.7,16.7,-1.7,nt,nt

# Screens: PubChem BioAssay, several laboratories
